Experimental findings from ChEMBL document CHEMBL3751842, “Novel triazolothiadiazines act as potent anticancer agents in liver cancer cells through Akt and ASK-1 proteins” (Bioorg Med Chem, 2016) are described below.

Active and inactive are the calls of the source. No cut-off for these calls is given here.

Test system in the first assay: not listed separately
Briefly: Cytotoxicity against human Mahlavu cells assessed as growth inhibition after 72 hrs by sulforhodamine B assay. In kind it is functional, cell-based. The conditions noted are these: Homo sapiens, Mahlavu, 72 h; read-out: IC50. The procedure, abridged:
(§1)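 Cells were grown at 37°C, 5% CO2 in DMEM with 10% FBS. They were seeded at 1000–3000 cells/well, grown 24 h, then exposed to compound at 2.5–40 µM for 72 h. Cells were fixed in 10% TCA for 1 h at 4°C, stained with 0.4% SRB in 1% acetic acid for 10 min, and the dye solubilized in 10 mM Tris. Absorbance was read at 515 nm; runs were in triplicate; IC50 was calculated, with fits of R2 0.8–1 accepted.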
A general note: In SRB staining, fixed cells bind dye roughly in proportion to their protein.
A word on the IC50: it is the concentration that inhibits the measured activity by half. In the case of `CC(C)Cc1ccc(C(C)c2nnc3n2N=C(c2ccc(Br)cc2)CS3)cc1` (stereo not drawn), the IC50 was determined as 8.9 µM.
Consider `CC(c1ccc(-c2ccccc2)c(F)c1)c1nnc2n1N=C(c1ccc(F)cc1)CS2` (stereo not drawn), for which the IC50 is 7.4 µM.
Still for that read-out and setting: under `CC(c1ccc(-c2ccccc2)c(F)c1)c1nnc2n1N=C(c1ccc(Cl)cc1)CS2` (stereo not drawn) stands 6.1 µM.
The same measure, in the same setting: under `CC(c1ccc(-c2ccccc2)c(F)c1)c1nnc2n1N=C(c1ccc(Cl)cc1Cl)CS2` (stereo not drawn) stands 6.6 µM.
On to `COc1ccc(C2=Nn3c(nnc3C(C)c3ccc(-c4ccccc4)c(F)c3)SC2)cc1` (stereo not drawn), for which the IC50 amounted to 5.8 µM.

The test system of the next assay is Huh-7. Kind of assay: Induction of apoptosis in human HuH7 cells assessed as nuclear condensation at 10 uM after 48 hrs by Hoechst 33258 staining-based immunofluorescence microscopy. In kind it is functional, cell-based.
Conditions: not given
The procedure, abridged:
(§2)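 Cells on coverslips were incubated overnight, then treated with 10 µM compound or DMSO for 48 h. They were washed in ice-cold PBS, fixed in cold methanol for 10 min, and stained with 1 µg/mL Hoechst 33258 for 5 min in the dark. Nuclei were examined by fluorescence microscopy with a 40x objective.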
As to `CC(C)Cc1ccc(C(C)c2nnc3n2N=C(c2ccc(Br)cc2)CS3)cc1` (stereo not drawn), the outcome was Active.
On the same count and under the same terms, under `CC(c1ccc(-c2ccccc2)c(F)c1)c1nnc2n1N=C(c1ccc(F)cc1)CS2` (stereo not drawn) stands “Active”; under `CC(c1ccc(-c2ccccc2)c(F)c1)c1nnc2n1N=C(c1ccc(Cl)cc1)CS2` (stereo not drawn), “Active”; under `CC(c1ccc(-c2ccccc2)c(F)c1)c1nnc2n1N=C(c1ccc(Cl)cc1Cl)CS2` (stereo not drawn), “Active”.
On the same count and under the same terms, under `COc1ccc(C2=Nn3c(nnc3C(C)c3ccc(-c4ccccc4)c(F)c3)SC2)cc1` (stereo not drawn) stands “Active”.

Another assay deals with Huh-7. Briefly: Induction of apoptosis in human HuH7 cells assessed as horseshoe nuclear structure at 10 uM after 48 hrs by Hoechst 33258 staining-based immunofluorescence microscopy. In kind it is functional, cell-based.
Conditions: not given
The procedure, abridged: as §2
`CC(C)Cc1ccc(C(C)c2nnc3n2N=C(c2ccc(Br)cc2)CS3)cc1` (stereo not drawn): the outcome was Active.
Same read-out and setting: under `CC(c1ccc(-c2ccccc2)c(F)c1)c1nnc2n1N=C(c1ccc(F)cc1)CS2` (stereo not drawn) stands “Active”; under `CC(c1ccc(-c2ccccc2)c(F)c1)c1nnc2n1N=C(c1ccc(Cl)cc1)CS2` (stereo not drawn), “Active”; under `CC(c1ccc(-c2ccccc2)c(F)c1)c1nnc2n1N=C(c1ccc(Cl)cc1Cl)CS2` (stereo not drawn), “Active”.
For `COc1ccc(C2=Nn3c(nnc3C(C)c3ccc(-c4ccccc4)c(F)c3)SC2)cc1` (stereo not drawn), the outcome was Active.

For a further assay, the system named is MCF7. Briefly: Cytotoxicity against human MCF7 cells assessed as growth inhibition after 72 hrs by sulforhodamine B assay. The conditions noted are these: Homo sapiens, MCF7, 72 h; read-out: IC50. It counts as functional, cell-based. The method, boiled down: as §1
Consider `CC(C)Cc1ccc(C(C)c2nnc3n2N=C(c2ccc(Br)cc2)CS3)cc1` (stereo not drawn), for which the 50% inhibitory concentration (IC50) is 9.4 µM.
Still for that read-out and setting: under `CC(c1ccc(-c2ccccc2)c(F)c1)c1nnc2n1N=C(c1ccc(F)cc1)CS2` (stereo not drawn) stands 8.1 µM; under `CC(c1ccc(-c2ccccc2)c(F)c1)c1nnc2n1N=C(c1ccc(Cl)cc1)CS2` (stereo not drawn), 8.7 µM.
On the same count and under the same terms, under `CC(c1ccc(-c2ccccc2)c(F)c1)c1nnc2n1N=C(c1ccc(Cl)cc1Cl)CS2` (stereo not drawn) stands 7.6 µM; under `COc1ccc(C2=Nn3c(nnc3C(C)c3ccc(-c4ccccc4)c(F)c3)SC2)cc1` (stereo not drawn), 2.6 µM.

Test system in a further assay: not listed separately
Kind of assay: Cytotoxicity against human HCT116 cells assessed as growth inhibition after 72 hrs by sulforhodamine B assay. Particulars: Homo sapiens, HCT-116, 72 h; read-out: IC50. It counts as functional, cell-based, HCT-116. The method, boiled down:
as §1
`CC(C)Cc1ccc(C(C)c2nnc3n2N=C(c2ccc(Br)cc2)CS3)cc1` (stereo not drawn): the IC50 is 7.1 µM.
`CC(c1ccc(-c2ccccc2)c(F)c1)c1nnc2n1N=C(c1ccc(F)cc1)CS2` (stereo not drawn): the concentration for half-maximal inhibition (IC50) amounted to 10.5 µM.
Regarding `CC(c1ccc(-c2ccccc2)c(F)c1)c1nnc2n1N=C(c1ccc(Cl)cc1)CS2` (stereo not drawn), the IC50 is 7.8 µM.
Regarding `CC(c1ccc(-c2ccccc2)c(F)c1)c1nnc2n1N=C(c1ccc(Cl)cc1Cl)CS2` (stereo not drawn), the half-inhibitory concentration (IC50) is 6.9 µM.
Same read-out and setting: under `COc1ccc(C2=Nn3c(nnc3C(C)c3ccc(-c4ccccc4)c(F)c3)SC2)cc1` (stereo not drawn) stands 4.4 µM.

The next assay concerns HepG2. Briefly: Cytotoxicity against human HepG2 cells assessed as growth inhibition after 72 hrs by sulforhodamine B assay. The conditions noted are these: Homo sapiens, HepG2, 72 h; read-out: IC50. It counts as functional, cell-based. The method, boiled down:
as §1
As to `CC(C)Cc1ccc(C(C)c2nnc3n2N=C(c2ccc(Br)cc2)CS3)cc1` (stereo not drawn), the IC50 came out at 6.4 µM.
The same measure, in the same setting: under `CC(c1ccc(-c2ccccc2)c(F)c1)c1nnc2n1N=C(c1ccc(F)cc1)CS2` (stereo not drawn) stands 5.1 µM; under `CC(c1ccc(-c2ccccc2)c(F)c1)c1nnc2n1N=C(c1ccc(Cl)cc1)CS2` (stereo not drawn), 6.7 µM; under `CC(c1ccc(-c2ccccc2)c(F)c1)c1nnc2n1N=C(c1ccc(Cl)cc1Cl)CS2` (stereo not drawn), 8.6 µM.
Same read-out and setting: under `COc1ccc(C2=Nn3c(nnc3C(C)c3ccc(-c4ccccc4)c(F)c3)SC2)cc1` (stereo not drawn) stands 4.2 µM.

Test system in a further assay: not listed separately
Briefly: Cytotoxicity against human HuH7 cells assessed as growth inhibition after 72 hrs by sulforhodamine B assay. In kind it is functional, cell-based, Huh-7. Particulars: Homo sapiens, Huh-7, 72 h; read-out: IC50. The procedure, abridged:
as §1
In the case of `CC(C)Cc1ccc(C(C)c2nnc3n2N=C(c2ccc(Br)cc2)CS3)cc1` (stereo not drawn), the IC50 was 4.9 µM.
Still for that read-out and setting: under `CC(c1ccc(-c2ccccc2)c(F)c1)c1nnc2n1N=C(c1ccc(F)cc1)CS2` (stereo not drawn) stands 4.9 µM; under `CC(c1ccc(-c2ccccc2)c(F)c1)c1nnc2n1N=C(c1ccc(Cl)cc1)CS2` (stereo not drawn), 3.9 µM; under `CC(c1ccc(-c2ccccc2)c(F)c1)c1nnc2n1N=C(c1ccc(Cl)cc1Cl)CS2` (stereo not drawn), 3.7 µM.
Still for that read-out and setting: under `COc1ccc(C2=Nn3c(nnc3C(C)c3ccc(-c4ccccc4)c(F)c3)SC2)cc1` (stereo not drawn) stands 4.3 µM.

Another assay relates to Huh-7. Briefly: Cytotoxicity against human HuH7 cells assessed as cell impedance at IC25 to IC100 measured every 30 mins for 72 hrs by RT-CES assay. It counts as functional, cell-based. Particulars: TDE = time-dependent effect. The procedure, abridged: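 Huh7 cells were seeded at 1000–5000 cells/well on electrode plates. […] Impedance was read as cell index every 10 min for the first 24 h, then every 30 min, over 72 h. Data were normalized to DMSO; inhibition (%) = [1 − (CI treated/CI DMSO)] × 100. Each experiment was run at least three times.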
Turning to `CC(C)Cc1ccc(C(C)c2nnc3n2N=C(c2ccc(Br)cc2)CS3)cc1` (stereo not drawn), the Activity entry is “tde”.
As for `CC(c1ccc(-c2ccccc2)c(F)c1)c1nnc2n1N=C(c1ccc(F)cc1)CS2` (stereo not drawn), the Activity entry was “tde”.
The same measure, in the same setting: under `CC(c1ccc(-c2ccccc2)c(F)c1)c1nnc2n1N=C(c1ccc(Cl)cc1)CS2` (stereo not drawn) stands “tde”.
`CC(c1ccc(-c2ccccc2)c(F)c1)c1nnc2n1N=C(c1ccc(Cl)cc1Cl)CS2` (stereo not drawn): the Activity result is “tde”.
Still for that read-out and setting: under `COc1ccc(C2=Nn3c(nnc3C(C)c3ccc(-c4ccccc4)c(F)c3)SC2)cc1` (stereo not drawn) stands “tde”.

Test system in a further assay: not listed separately
Briefly: Cytotoxicity against human Hep3B cells assessed as growth inhibition after 72 hrs by sulforhodamine B assay. It counts as functional, cell-based, Hep 3B2. The conditions noted are these: Homo sapiens, Hep3B, 72 h; read-out: IC50. The method, boiled down: as §1
In the case of `CC(C)Cc1ccc(C(C)c2nnc3n2N=C(c2ccc(Br)cc2)CS3)cc1` (stereo not drawn), the IC50 worked out at 8.3 µM.
On the same count and under the same terms, under `CC(c1ccc(-c2ccccc2)c(F)c1)c1nnc2n1N=C(c1ccc(F)cc1)CS2` (stereo not drawn) stands 2.6 µM; under `CC(c1ccc(-c2ccccc2)c(F)c1)c1nnc2n1N=C(c1ccc(Cl)cc1)CS2` (stereo not drawn), 3.8 µM.
The same measure, in the same setting: under `CC(c1ccc(-c2ccccc2)c(F)c1)c1nnc2n1N=C(c1ccc(Cl)cc1Cl)CS2` (stereo not drawn) stands 4.2 µM; under `COc1ccc(C2=Nn3c(nnc3C(C)c3ccc(-c4ccccc4)c(F)c3)SC2)cc1` (stereo not drawn), 3.5 µM.

Test system in another assay: not listed separately
Briefly: Cytotoxicity against human FOCUS cells assessed as growth inhibition after 72 hrs by sulforhodamine B assay. It counts as functional, cell-based. Particulars: Homo sapiens, FOCUS, 72 h; read-out: IC50. The procedure, abridged: as §1
On to `CC(C)Cc1ccc(C(C)c2nnc3n2N=C(c2ccc(Br)cc2)CS3)cc1` (stereo not drawn), for which the 50% inhibitory concentration (IC50) is 5.9 µM.
Turning to `CC(c1ccc(-c2ccccc2)c(F)c1)c1nnc2n1N=C(c1ccc(F)cc1)CS2` (stereo not drawn), the IC50 came to 3.5 µM.
As for `CC(c1ccc(-c2ccccc2)c(F)c1)c1nnc2n1N=C(c1ccc(Cl)cc1)CS2` (stereo not drawn), the half-inhibitory concentration (IC50) was found to be 5 µM.
With `CC(c1ccc(-c2ccccc2)c(F)c1)c1nnc2n1N=C(c1ccc(Cl)cc1Cl)CS2` (stereo not drawn), the concentration for half-maximal inhibition (IC50) came out at 5.4 µM.
Same read-out and setting: under `COc1ccc(C2=Nn3c(nnc3C(C)c3ccc(-c4ccccc4)c(F)c3)SC2)cc1` (stereo not drawn) stands 4.4 µM.

In another assay the test system is Huh-7. Briefly: Induction of cell cycle arrest in human HuH7 cells assessed as accumulation at subG1 phase at 10 uM after 24 to 48 hrs by propidium iodide staining based FACS analysis. In kind it is functional.
Conditions: not given
The method, boiled down: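 Huh7 cells were seeded at 300,000 per 100-mm dish. After 24 h they were treated with 10 µM compound or DMSO for 24 h and 48 h. Cells were trypsinized, fixed in ice-cold 70% ethanol and stored at −20 °C. They were then stained with propidium iodide and cell-cycle distribution, including SubG1, was read by flow cytometry.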
(In general: A flow cytometer gives signals particle by particle.)
For `CC(C)Cc1ccc(C(C)c2nnc3n2N=C(c2ccc(Br)cc2)CS3)cc1` (stereo not drawn), the result was Active.
On the same count and under the same terms, under `CC(c1ccc(-c2ccccc2)c(F)c1)c1nnc2n1N=C(c1ccc(Cl)cc1)CS2` (stereo not drawn) stands “Active”; under `COc1ccc(C2=Nn3c(nnc3C(C)c3ccc(-c4ccccc4)c(F)c3)SC2)cc1` (stereo not drawn), “Active”.

Test system in the next assay: not listed separately
Briefly: Cytotoxicity against human SNU475 cells assessed as growth inhibition after 72 hrs by sulforhodamine B assay. It counts as functional, cell-based, SNU-475. Particulars: Homo sapiens, SNU-475, 72 h; read-out: IC50. The procedure, abridged:
as §1
For the compound `CC(C)Cc1ccc(C(C)c2nnc3n2N=C(c2ccc(Br)cc2)CS3)cc1` (stereo not drawn), the concentration for half-maximal inhibition (IC50) was 10.1 µM.
Same read-out and setting: under `CC(c1ccc(-c2ccccc2)c(F)c1)c1nnc2n1N=C(c1ccc(F)cc1)CS2` (stereo not drawn) stands 6.6 µM; under `CC(c1ccc(-c2ccccc2)c(F)c1)c1nnc2n1N=C(c1ccc(Cl)cc1)CS2` (stereo not drawn), 3.8 µM.
On to `CC(c1ccc(-c2ccccc2)c(F)c1)c1nnc2n1N=C(c1ccc(Cl)cc1Cl)CS2` (stereo not drawn), for which the half-inhibitory concentration (IC50) was found to be 4.7 µM.
Same read-out and setting: under `COc1ccc(C2=Nn3c(nnc3C(C)c3ccc(-c4ccccc4)c(F)c3)SC2)cc1` (stereo not drawn) stands 6.7 µM.
